In publication PMC3810942 (FEBS letters, 2013):
Entries after “also recorded” stand apart in the source; their conditions may differ.

Tests used:
[1] = target: AVP (adenovirus proteinase) (Human adenovirus C serotype 2, UniProt P03252); test: Inhibition of AVP; assay type: biochemical, adenovirus serotype 2
Outline: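 Purified adenovirus type 2 AVP was pre-incubated 9 min at 21°C with varied compound in 5 mM NaCl, 20 mM Tris-HCl pH 8, 0.025% DDM, 0.1 mM DTT. pVIc was then added to 20 μM for another 9 min. Rates with 5 μM (Cbz-Leu-Arg-Gly-Gly-NH)₂-Rhodamine were read every 10 s (ex 496/em 523 nm). IC50 came from a four-parameter logistic fit of initial rates.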

[2] = target: T1, AVP-pVIc complexes (Human adenovirus C serotype 2, UniProt P03252); test: Inhibition of AVP-pVIc complexes, fluorogenic substrate assay; assay type: biochemical, adenovirus serotype 2
T1 sequence (P03252 whole entry, one chain of several): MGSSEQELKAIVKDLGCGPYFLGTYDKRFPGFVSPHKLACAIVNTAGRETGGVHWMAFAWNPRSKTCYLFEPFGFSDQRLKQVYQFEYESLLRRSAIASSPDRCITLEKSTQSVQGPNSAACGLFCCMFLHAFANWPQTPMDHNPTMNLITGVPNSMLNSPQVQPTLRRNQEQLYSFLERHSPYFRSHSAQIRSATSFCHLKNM

[3] = target: T2, Trypsin (Bos taurus, UniProt P00760); test: Selectivity assay with trypsin; assay type: biochemical
T2 sequence (P00760 24-246): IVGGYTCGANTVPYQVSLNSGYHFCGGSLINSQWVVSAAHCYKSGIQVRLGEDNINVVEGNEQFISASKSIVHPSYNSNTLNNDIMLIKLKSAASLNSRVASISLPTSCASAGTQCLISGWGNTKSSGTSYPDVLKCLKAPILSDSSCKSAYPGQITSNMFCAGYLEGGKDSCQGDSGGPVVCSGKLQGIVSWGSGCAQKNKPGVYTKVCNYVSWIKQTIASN
Outline: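 TPCK-treated trypsin was exposed to increasing compound at 21°C in 25 mM HEPES with 1 mM CaCl₂. Substrate hydrolysis was tracked as fluorescence increase (ex 496/em 523 nm). Rates were normalized to the no-inhibitor rate and expressed as % activity.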

[4] = target: T3, Papain (Carica papaya, UniProt P00784); test: Selectivity assay with papain; assay type: biochemical
T3 sequence (P00784 134-345): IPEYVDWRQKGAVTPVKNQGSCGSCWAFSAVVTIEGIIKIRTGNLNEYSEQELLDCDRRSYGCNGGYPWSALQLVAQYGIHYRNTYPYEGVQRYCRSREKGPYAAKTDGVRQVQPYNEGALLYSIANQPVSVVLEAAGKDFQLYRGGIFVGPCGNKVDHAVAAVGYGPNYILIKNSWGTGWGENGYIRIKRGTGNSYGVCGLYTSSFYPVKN
Outline: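 Papain was incubated with increasing compound for 10 min at 21°C in 25 mM sodium acetate with 1 mM DTT. Hydrolysis of the fluorogenic substrate was followed over time (ex 496/em 523 nm). Rates were normalized to the rate without inhibitor and reported as % activity.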

[5] = tested on: AVP and AVP-pVIc complexes; test: Coarse screening of structural derivatives for enzyme inhibitors; assay type: biochemical, adenovirus serotype 2; conditions: 40 μM compound, 150 mM NaCl, 0.3 μM enzyme
Outline: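 AVP (adenovirus type 2, E. coli-expressed) or AVP-pVIc complexes (75 μM each, overnight at 4°C with 20 mM β-mercaptoethanol) were pre-incubated 9 min at 21°C with compound from 10 mM DMSO stock. Buffer was 20 mM Tris-HCl pH 8, 0.025% DDM, 0.1 mM DTT. For AVP, 40 μM pVIc was then added for 9 min more. Initial rates with 5 μM (Cbz-Leu-Arg-Gly-Gly-NH)₂-Rhodamine (ex 496/em 523 nm) were normalized to the no-inhibitor rate.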

[6] = target: T1, AVP-pVIc complexes; test: Competitive inhibition of AVP-pVIc complexes; assay type: biochemical, adenovirus serotype 2
[7] = target: AVP (Human adenovirus C serotype 2, UniProt P03252); test: Mixed inhibition of AVP; assay type: biochemical, adenovirus serotype 2
AVP, sequence (P03252 whole entry): as the sequence (P03252 whole entry, one chain of several) above

[8] = target: Adenovirus proteinase (AVP) (Human adenovirus 2) (UniProt P03252); conditions: cited from earlier work
Adenovirus proteinase (AVP) (Human adenovirus 2), sequence (P03252 whole entry): as the sequence (P03252 whole entry, one chain of several) above

[9] = 20 pM trypsin, 10 min, pH 7.5, 10 μM (Ile-Pro-Arg-NH)2-Rhodamine
[10] = 0.18 μM papain, pH 5, 10 μM (Phe-Arg-NH)2-Rhodamine
[11] = concentrations 50-fold higher than that inhibiting AVP or AVP-pVIc by more than 90%
[12] = best fitting model, SigmaPlot Kinetic Module

AVP (adenovirus proteinase), sequence (P03252 whole entry): as the sequence (P03252 whole entry, one chain of several) above
pVIc, sequence (P03274 whole entry, looked up): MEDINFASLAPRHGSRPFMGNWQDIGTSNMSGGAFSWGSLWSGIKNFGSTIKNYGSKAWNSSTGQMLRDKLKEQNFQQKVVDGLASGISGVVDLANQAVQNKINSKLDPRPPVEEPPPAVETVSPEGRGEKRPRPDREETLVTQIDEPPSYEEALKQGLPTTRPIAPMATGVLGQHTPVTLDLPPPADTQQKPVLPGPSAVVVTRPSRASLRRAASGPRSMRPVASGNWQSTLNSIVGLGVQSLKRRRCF

## CC(C)CCN(CCC(C)C)CC(=O)Nc1ccc(S(=O)(=O)c2ccc(NC(=O)CN(CCC(C)C)CCC(C)C)cc2)cc1 [NSC 37248, 2-[bis(3-methylbutyl)amino]-N-[4-[4-[[2-[bis(3-methylbutyl)amino]acetyl]amino]phenyl]sulfonylphenyl]acetamide]
[1]
  IC50: 880 nM
[2]
  IC50: 2100 nM
[3]; [9]
  Inhibition of trypsin: No Inhibition
[4]; [10]
  Inhibition of papain: No Inhibition
[5]
  Inhibition in coarse screen: inhibit either the activation of AVP or the activity of AVP-pVIc complexes; also recorded: effective inhibitors

## O=C(CN(C1CCCCC1)C1CCCCC1)Nc1ccc(S(=O)(=O)c2ccc(NC(=O)CN(C3CCCCC3)C3CCCCC3)cc2)cc1 [NSC 37249, 2-(dicyclohexylamino)-N-[4-[4-[[2-(dicyclohexylamino)acetyl]amino]phenyl]sulfonylphenyl]acetamide]
[1]
  IC50: 140 nM
[2]
  IC50: 490 nM
[3]; [9]
  Inhibition of trypsin: No Inhibition
[3]; [11]
  Inhibition of trypsin: did not inhibit
[3]; concentrations up to 18 μM
  Inhibition of trypsin: no inhibition was observed
[4]; [10]
  Inhibition of papain: No Inhibition
[4]; [11]
  Inhibition of papain: did not inhibit
[4]; concentrations up to 50-fold the Ki for AVP
  Inhibition of papain: no inhibition was observed
[6]; Ki AVP:pVIc, competitive inhibition model, substrate 2.5-20 μM
  Ki: 403 nM
[6]; [12]
  Type of inhibition, AVP-pVIc complexes: Competitive Inhibition; also recorded: competitive inhibitor
[7]
  Ki: 150 nM
[7]; [12]
  Type of inhibition, AVP: Mixed Inhibition
[5]
  Inhibition in coarse screen: inhibit either the activation of AVP or the activity of AVP-pVIc complexes; also recorded: effective inhibitors

## pVIc (from UniProt P03274)
[8]
  Kd: 4400 nM

## O=C(Nc1ccc(S(=O)(=O)c2ccc(NC(=O)C(F)(F)N3CCOCC3)cc2)cc1)C(F)(F)N1CCOCC1 [NSC 106721, N-[4-[4-[(2,2-difluoro-2-morpholin-4-ylacetyl)amino]phenyl]sulfonylphenyl]-2,2-difluoro-2-morpholin-4-ylacetamide]
[5]
  Inhibition in coarse screen: inhibit either the activation of AVP or the activity of AVP-pVIc complexes

## CC1COCC(C)N1CC(=O)Nc1ccc(S(=O)(=O)c2ccc(NC(=O)CN3C(C)COCC3C)cc2)cc1 (centres unmarked) [NSC 106702, 2-(3,5-dimethylmorpholin-4-yl)-N-[4-[4-[[2-(3,5-dimethylmorpholin-4-yl)acetyl]amino]phenyl]sulfonylphenyl] acetamide]
[5]
  Inhibition in coarse screen: inhibit either the activation of AVP or the activity of AVP-pVIc complexes

## O=C1CN2CCN(CC2)CC(=O)Nc2ccc(cc2)S(=O)(=O)c2ccc(cc2)NC(=O)CN2CCN(CC2)CC(=O)Nc2ccc(cc2)S(=O)(=O)c2ccc(cc2)N1 [NSC 36806, 2,21-dithia-7,10,13,16,26,29,32,35-octaazaheptacyclo[34.2.2.23,6.210,13.217, 20.222,25.229,32]pentaconta-1(38),3,5,17,19,22,24,36,39,43,45,49-dodecaene-8,15,27,34-tetrone 2,2,21,21-tetraoxide]
[2]
  IC50: 18000 nM
[3]; [9]
  Inhibition of trypsin: did not inhibit
